{
  "source": "ChEMBL document CHEMBL5678805",
  "about": "“Intermittent administration of MEK inhibitor GDC-0973 plus PI3K inhibitor GDC-0941 triggers robust apoptosis and tumor growth inhibition” (Cancer Res, 2012)",
  "key": {"A2058 [1]": {"tested_on": "A2058", "assay": "Antitumor activity against human A2058 cells xenografted in mouse assessed as tumor growth inhibition at 20 mg/kg, po administered every third day for 21 days", "assay_type": "functional", "conditions": "A2058, 504 h, time 21 day, read-out: TGI", "in_short": "(§1)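 Human tumor xenografts in mice. Drugs given orally, as single agents or combined with the PI3K inhibitor. Schedules were daily (QD) or every third day (Q3D) over 21 days. Tumor volume was measured by caliper as (L×W×W)/2. %TGI = 100×[1 − AUC(treatment/d)/AUC(vehicle/d)] from fitted growth curves, with group means. Tumor lysates were immunoblotted for pS6.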"}, "A2058 [2]": {"tested_on": "A2058", "assay": "Antitumor activity against human A2058 cells harboring BRAF V600E/PTEN L112Q/V175/TP53 V274F mutant xenografted in mouse assessed as tumor growth inhibition at 5 mg/kg, po", "assay_type": "functional", "conditions": "read-out: TGI", "in_short": "(§2)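 Mice carrying human tumor xenografts dosed orally once daily for 21 consecutive days. Tumor volume measured by calipers as (L×W×W)/2. %TGI = 100×[1 − AUC(treatment/day)/AUC(vehicle/day)], using the area under the fitted growth curve relative to vehicle.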"}, "[3]": {"assay": "Antitumor activity against human A375.X1 cells xenografted in mouse assessed as reduction in ERK phosphorylation at 10 mg/kg, po administered for 3 days and measured at 2 to 24 hrs by Western blot analysis", "assay_type": "functional", "design": "scale not given: the % may be the effect or the level left", "conditions": "time 74-96 hrs", "in_short": "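A375.X1 xenograft mice were dosed orally at 1, 3, 5 or 10 mg/kg once daily for 3 days. Tumors were collected 2, 8 and 24 h after the last dose, pulverized frozen and resolved by 4–12% SDS-PAGE. p-ERK1/2 and t-ERK1/2 were measured by Western blot and quantified by band intensity, relative to vehicle-treated mice (0 h).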"}, "DLD-1 [4]": {"tested_on": "DLD-1", "assay": "Antitumor activity against human DLD-1 cells xenografted in mouse assessed as tumor growth inhibition at 15 mg/kg, po administered once a day for 21 days in presence of 4-(2-(1H-indazol-4-yl)-6-((4-(methylsulfonyl)piperazin-1-yl)methyl)thieno[3,2-d]pyrimidin-4-yl)morpholine", "assay_type": "functional", "conditions": "DLD-1, 504 h, time 21 day, read-out: TGI", "in_short": "as §1"}, "[5]": {"target": "Serine/threonine-protein kinase NLK (Homo sapiens, UniProt Q9UBE8)", "sequence (Q9UBE8 whole entry)": "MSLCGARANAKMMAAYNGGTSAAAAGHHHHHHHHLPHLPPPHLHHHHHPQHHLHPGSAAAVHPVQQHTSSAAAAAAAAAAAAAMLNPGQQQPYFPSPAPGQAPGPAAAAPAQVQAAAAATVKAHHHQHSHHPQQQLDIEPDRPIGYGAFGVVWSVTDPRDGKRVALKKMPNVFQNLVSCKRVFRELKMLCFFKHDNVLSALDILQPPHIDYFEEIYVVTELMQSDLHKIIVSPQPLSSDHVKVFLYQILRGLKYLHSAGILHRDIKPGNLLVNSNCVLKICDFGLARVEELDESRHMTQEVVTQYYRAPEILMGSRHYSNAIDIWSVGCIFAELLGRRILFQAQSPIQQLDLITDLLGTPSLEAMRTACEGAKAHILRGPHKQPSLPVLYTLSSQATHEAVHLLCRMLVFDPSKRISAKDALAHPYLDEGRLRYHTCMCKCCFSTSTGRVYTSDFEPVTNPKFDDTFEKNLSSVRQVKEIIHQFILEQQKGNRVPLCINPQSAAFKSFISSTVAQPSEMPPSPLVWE", "assay": "Inhibition of NLK (unknown origin)"}, "DLD-1 [6]": {"tested_on": "DLD-1", "assay": "Antitumor activity against human DLD-1 cells harboring KRAS G13D/IDH1 G97D/SMO T640A/APC I1417 mutant xenografted in mouse assessed as tumor growth inhibition at 10 mg/kg, po", "assay_type": "functional", "conditions": "read-out: TGI", "in_short": "(§3)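 Single-agent dose ranging in human tumor xenograft mice at 2.5, 5 or 10 mg/kg oral. Tumor volume was measured by caliper as (L×W×W)/2. %TGI = 100×[1 − AUC(treatment/d)/AUC(vehicle/d)] from the fitted growth curve per dose group, relative to vehicle.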"}, "[7]": {"target": "Testis-specific serine/threonine-protein kinase 1 (Homo sapiens, UniProt Q9BXA7)", "sequence (Q9BXA7 whole entry)": "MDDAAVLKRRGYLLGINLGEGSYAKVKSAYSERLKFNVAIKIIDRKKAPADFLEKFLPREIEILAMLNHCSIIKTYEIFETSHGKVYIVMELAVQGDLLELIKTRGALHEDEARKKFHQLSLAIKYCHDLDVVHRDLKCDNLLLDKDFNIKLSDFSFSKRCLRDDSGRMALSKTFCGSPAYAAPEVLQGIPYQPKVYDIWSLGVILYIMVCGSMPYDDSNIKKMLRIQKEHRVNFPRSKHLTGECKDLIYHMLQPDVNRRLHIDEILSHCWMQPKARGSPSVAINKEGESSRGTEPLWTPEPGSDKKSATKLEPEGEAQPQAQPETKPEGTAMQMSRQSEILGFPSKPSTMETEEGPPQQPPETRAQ", "assay": "Inhibition of TSSK1 (unknown origin)"}, "[8]": {"target": "Dual specificity mitogen-activated protein kinase kinase 6 (Homo sapiens, UniProt P52564)", "sequence (P52564 whole entry)": "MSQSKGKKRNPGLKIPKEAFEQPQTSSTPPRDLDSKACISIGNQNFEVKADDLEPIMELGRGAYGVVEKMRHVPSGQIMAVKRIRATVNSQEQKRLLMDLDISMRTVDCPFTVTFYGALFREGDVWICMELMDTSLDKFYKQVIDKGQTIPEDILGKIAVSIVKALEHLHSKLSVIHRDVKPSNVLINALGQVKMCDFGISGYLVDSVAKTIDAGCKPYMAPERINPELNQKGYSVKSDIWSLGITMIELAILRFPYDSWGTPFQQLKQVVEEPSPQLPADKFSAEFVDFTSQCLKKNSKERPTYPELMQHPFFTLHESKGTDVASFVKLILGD", "assay": "Inhibition of MKK6 (unknown origin)"}, "[9]": {"assay": "Antitumor activity against human A375.X1 cells xenografted in mouse assessed as tumor growth inhibition at 20 mg/kg, po administered every third day for 21 days in presence of 4-(2-(1H-indazol-4-yl)-6-((4-(methylsulfonyl)piperazin-1-yl)methyl)thieno[3,2-d]pyrimidin-4-yl)morpholine", "assay_type": "functional", "conditions": "A375.X1, 504 h, time 21 day, read-out: TGI", "in_short": "as §1"}, "[10]": {"target": "Tyrosine-protein kinase SYK (Homo sapiens, UniProt P43405)", "assay": "Inhibition of SYK (unknown origin)"}, "[11]": {"assay": "Antitumor activity against human A2058-X1 cells harboring BRAF V600E/PTEN L112Q/V175/TP53 V274F mutant xenografted in mouse assessed as tumor growth inhibition at 2.5 mg/kg, po", "assay_type": "functional", "conditions": "A2058-X1, read-out: TGI", "in_short": "as §3"}, "[12]": {"target": "Proto-oncogene tyrosine-protein kinase Src (Homo sapiens, UniProt P12931)", "assay": "Inhibition of SRC (unknown origin)"}, "[13]": {"target": "Tyrosine-protein kinase ZAP-70 (Homo sapiens, UniProt P43403)", "sequence (P43403 whole entry)": "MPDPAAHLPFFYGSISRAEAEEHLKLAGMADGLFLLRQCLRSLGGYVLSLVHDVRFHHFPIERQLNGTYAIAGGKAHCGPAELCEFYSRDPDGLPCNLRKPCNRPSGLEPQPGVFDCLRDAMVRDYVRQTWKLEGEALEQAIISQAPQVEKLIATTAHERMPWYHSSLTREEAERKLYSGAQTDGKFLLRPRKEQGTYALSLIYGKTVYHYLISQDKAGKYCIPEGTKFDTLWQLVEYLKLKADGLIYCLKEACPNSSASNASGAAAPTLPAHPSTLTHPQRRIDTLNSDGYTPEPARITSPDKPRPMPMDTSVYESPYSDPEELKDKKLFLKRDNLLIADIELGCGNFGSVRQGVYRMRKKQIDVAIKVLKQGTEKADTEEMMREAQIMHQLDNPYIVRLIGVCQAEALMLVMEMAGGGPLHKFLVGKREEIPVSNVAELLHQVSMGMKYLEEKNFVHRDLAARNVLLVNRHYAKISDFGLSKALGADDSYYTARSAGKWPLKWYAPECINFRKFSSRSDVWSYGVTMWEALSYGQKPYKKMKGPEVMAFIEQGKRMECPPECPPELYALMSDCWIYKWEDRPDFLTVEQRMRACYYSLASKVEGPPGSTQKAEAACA", "assay": "Inhibition of ZAP70 (unknown origin)"}, "EBC-1": {"tested_on": "EBC-1", "assay": "Antitumor activity against human EBC-1 cells harboring MET amp and EGFR G719S/L858R mutant xenografted in mouse assessed as tumor growth inhibition at 5 mg/kg, po", "assay_type": "functional", "conditions": "read-out: TGI", "in_short": "as §3"}, "[14]": {"target": "Serine/threonine-protein kinase PAK 4 (Homo sapiens, UniProt O96013)", "assay": "Inhibition of PAK4 (unknown origin)"}, "[15]": {"target": "Platelet-derived growth factor receptor beta (Homo sapiens, UniProt P09619)", "assay": "Inhibition of PDGFR beta (unknown origin)"}, "[16]": {"target": "Mitogen-activated protein kinase 8 (Homo sapiens, UniProt P45983)", "assay": "Inhibition of JNK1 (unknown origin)"}, "888-mel": {"tested_on": "888-mel", "assay": "Inhibition of AKT phosphorylation in human 888-mel cells incubated for 24 hrs in presence of 4-(2-(1H-indazol-4-yl)-6-((4-(methylsulfonyl)piperazin-1-yl)methyl)thieno[3,2-d]pyrimidin-4-yl)morpholine by immunoblotting analysis", "assay_type": "cell-based"}, "MOLM-13": {"tested_on": "MOLM-13", "assay": "Antitumor activity against human MOLM-13 cells harboring FLT3 Y599_D600insFDFREYE and c-Cbl E366_Q409del mutant xenografted in mouse assessed as tumor growth inhibition at 5 mg/kg, po", "assay_type": "functional", "conditions": "MOLM-13, read-out: TGI", "in_short": "(§4)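 Human tumor xenografts in mice were dosed orally at the indicated mg/kg. Tumor volume was measured with calipers as (L×W×W)/2. %TGI = 100 × [1 − (AUC treatment/d)/(AUC vehicle/d)], using the area under the fitted tumor-growth curve per day for each dose group relative to vehicle.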"}, "MIA PaCa-2": {"tested_on": "MIA PaCa-2", "assay": "Antitumor activity against human MIA PaCa-2 cells harboring KRAS G12C/NOTCH1 L2458V mutant xenografted in mouse assessed as tumor growth inhibition at 5 mg/kg, po", "assay_type": "functional", "conditions": "read-out: TGI", "in_short": "as §4"}, "[17]": {"target": "Serine/threonine-protein kinase 10 (Homo sapiens, UniProt O94804)", "sequence (O94804 whole entry)": "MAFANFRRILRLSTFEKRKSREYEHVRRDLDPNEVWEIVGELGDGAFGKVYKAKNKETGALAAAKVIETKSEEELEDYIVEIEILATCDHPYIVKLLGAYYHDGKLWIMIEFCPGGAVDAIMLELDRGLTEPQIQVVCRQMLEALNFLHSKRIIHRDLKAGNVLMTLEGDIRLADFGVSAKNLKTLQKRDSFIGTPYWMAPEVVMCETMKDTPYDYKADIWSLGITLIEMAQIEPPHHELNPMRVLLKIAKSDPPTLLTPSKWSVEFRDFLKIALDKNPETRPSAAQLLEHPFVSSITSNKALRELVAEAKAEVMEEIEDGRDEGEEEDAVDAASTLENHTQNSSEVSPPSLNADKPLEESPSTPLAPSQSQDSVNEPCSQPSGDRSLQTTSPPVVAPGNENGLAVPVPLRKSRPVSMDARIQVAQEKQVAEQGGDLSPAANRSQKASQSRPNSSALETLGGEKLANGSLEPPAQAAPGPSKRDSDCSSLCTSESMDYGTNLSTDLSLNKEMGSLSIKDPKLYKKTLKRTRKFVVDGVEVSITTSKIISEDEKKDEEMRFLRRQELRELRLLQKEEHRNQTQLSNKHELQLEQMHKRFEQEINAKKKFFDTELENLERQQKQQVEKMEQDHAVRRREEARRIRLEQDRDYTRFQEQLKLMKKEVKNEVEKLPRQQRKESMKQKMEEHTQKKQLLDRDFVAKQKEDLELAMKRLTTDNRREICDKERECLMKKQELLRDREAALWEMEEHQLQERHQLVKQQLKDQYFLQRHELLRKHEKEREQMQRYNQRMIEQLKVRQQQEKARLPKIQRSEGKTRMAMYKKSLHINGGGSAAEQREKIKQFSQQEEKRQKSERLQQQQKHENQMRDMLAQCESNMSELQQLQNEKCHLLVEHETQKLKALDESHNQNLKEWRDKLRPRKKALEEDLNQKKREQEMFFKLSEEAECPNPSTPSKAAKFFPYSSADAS", "assay": "Inhibition of LOK (unknown origin)"}, "A2058 [18]": {"tested_on": "A2058", "assay": "Antitumor activity against human A2058 cells xenografted in mouse assessed as tumor growth inhibition at 6 mg/kg, po administered once a day for 21 days", "assay_type": "functional", "conditions": "A2058, 504 h, time 21 day, read-out: TGI", "in_short": "as §1"}, "[19]": {"target": "Protein kinase C gamma type (Homo sapiens, UniProt P05129)", "assay": "Inhibition of PKCg (unknown origin)"}, "537-mel": {"tested_on": "537-mel", "assay": "Antitumor activity against human 537-mel cells harboring PTEN null mutation xenografted in mouse assessed as tumor growth inhibition at 10 mg/kg, po", "assay_type": "functional", "conditions": "read-out: TGI", "in_short": "as §2"}, "SK-MEL-28": {"tested_on": "SK-MEL-28", "assay": "Antiproliferative activity against human SK-MEL-28 cells assessed reduction in cell viability incubated for 4 days in presence of 4-(2-(1H-indazol-4-yl)-6-((4-(methylsulfonyl)piperazin-1-yl)methyl)thieno[3,2-d]pyrimidin-4-yl)morpholine by celltiter-glo assay", "assay_type": "functional", "conditions": "time 4 day", "in_short": "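4-day CellTiter-Glo viability read-out on melanoma lines, cells exposed to increasing concentrations of each inhibitor alone and in combination.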"}, "[20]": {"assay": "Antitumor activity against human LS174T-HM7 cells xenografted in mouse assessed as tumor growth inhibition at 10 mg/kg, po", "assay_type": "functional", "conditions": "read-out: TGI", "in_short": "as §3"}, "Insulin receptor": {"target": "Insulin receptor (Homo sapiens, UniProt P06213)", "sequence (P06213 28-758 limits assumed)": "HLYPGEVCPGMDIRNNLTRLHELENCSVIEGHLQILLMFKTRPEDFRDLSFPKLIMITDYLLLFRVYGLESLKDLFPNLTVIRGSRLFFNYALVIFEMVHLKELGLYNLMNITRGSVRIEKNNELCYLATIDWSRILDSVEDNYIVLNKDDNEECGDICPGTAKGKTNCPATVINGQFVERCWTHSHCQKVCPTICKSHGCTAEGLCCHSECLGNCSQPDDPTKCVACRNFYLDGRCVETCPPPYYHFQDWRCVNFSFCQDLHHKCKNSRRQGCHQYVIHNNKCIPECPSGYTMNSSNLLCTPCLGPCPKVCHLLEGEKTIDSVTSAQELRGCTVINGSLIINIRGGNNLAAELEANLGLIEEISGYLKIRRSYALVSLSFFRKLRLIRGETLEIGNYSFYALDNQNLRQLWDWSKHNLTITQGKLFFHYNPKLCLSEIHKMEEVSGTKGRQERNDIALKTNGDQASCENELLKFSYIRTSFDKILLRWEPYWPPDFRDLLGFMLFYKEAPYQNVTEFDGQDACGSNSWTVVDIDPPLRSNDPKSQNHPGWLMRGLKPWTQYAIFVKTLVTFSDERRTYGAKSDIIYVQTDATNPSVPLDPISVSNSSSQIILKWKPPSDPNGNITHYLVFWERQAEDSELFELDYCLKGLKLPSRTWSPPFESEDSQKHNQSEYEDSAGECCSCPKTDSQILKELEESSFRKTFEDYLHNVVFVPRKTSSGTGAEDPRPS", "sequence (P06213 763-1382 limits assumed)": "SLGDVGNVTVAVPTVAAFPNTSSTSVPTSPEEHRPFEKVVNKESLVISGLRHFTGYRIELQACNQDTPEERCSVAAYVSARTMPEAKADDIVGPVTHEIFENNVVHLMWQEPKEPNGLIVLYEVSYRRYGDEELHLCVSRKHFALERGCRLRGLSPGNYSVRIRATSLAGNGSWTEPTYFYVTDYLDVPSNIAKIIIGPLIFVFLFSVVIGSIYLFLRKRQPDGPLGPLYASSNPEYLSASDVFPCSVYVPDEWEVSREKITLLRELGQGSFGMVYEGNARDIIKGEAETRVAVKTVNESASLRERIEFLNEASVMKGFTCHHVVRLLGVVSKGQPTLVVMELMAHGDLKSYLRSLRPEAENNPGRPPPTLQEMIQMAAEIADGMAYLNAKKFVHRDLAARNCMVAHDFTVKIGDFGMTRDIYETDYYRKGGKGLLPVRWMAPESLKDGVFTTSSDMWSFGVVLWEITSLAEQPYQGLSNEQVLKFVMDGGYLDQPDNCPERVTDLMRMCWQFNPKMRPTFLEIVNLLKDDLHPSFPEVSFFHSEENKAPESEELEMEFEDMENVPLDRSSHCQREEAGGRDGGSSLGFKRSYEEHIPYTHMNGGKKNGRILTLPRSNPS", "assay": "Inhibition of insulin receptor (unknown origin)"}, "[21]": {"target": "Serine/threonine-protein kinase pim-1 (Homo sapiens, UniProt P11309)", "assay": "Inhibition of PIM1 (unknown origin)"}},
  "note": "The source made the active and inactive calls. No cut-off for these calls is given here.",
  "data": [
    {"smiles": "O=C(c1ccc(F)c(F)c1Nc1ccc(I)cc1F)N1CC(O)([C@@H]2CCCCN2)C1", "note": "[COBIMETINIB]", "values": [
      {"measurement": "inhibition in vivo at 20 mg/kg", "setting": "A2058 [1]", "value": 34, "unit": "%"},
      {"measurement": "inhibition in vivo at 5 mg/kg", "setting": "A2058 [2]", "value": 12.7, "unit": "%"},
      {"measurement": "Activity", "setting": "[3]", "value": 75, "unit": "%"},
      {"measurement": "inhibition in vivo at 15 mg/kg", "setting": "DLD-1 [4]", "value": 69, "unit": "%"},
      {"measurement": "IC50", "setting": "[5]", "value": "> 10", "unit": "µM"},
      {"measurement": "inhibition in vivo at 10 mg/kg", "setting": "DLD-1 [6]", "value": 49.5, "unit": "%"},
      {"measurement": "IC50", "setting": "[7]", "value": "> 10", "unit": "µM"},
      {"measurement": "IC50", "setting": "[8]", "value": "> 10", "unit": "µM"},
      {"measurement": "inhibition in vivo at 20 mg/kg", "setting": "[9]", "value": 118, "unit": "%"},
      {"measurement": "IC50", "setting": "[10]", "value": "> 10", "unit": "µM"},
      {"measurement": "inhibition in vivo at 2.5 mg/kg", "setting": "[11]", "value": 36, "unit": "%"},
      {"measurement": "IC50", "setting": "[12]", "value": "> 10", "unit": "µM"},
      {"measurement": "IC50", "setting": "[13]", "value": "> 10", "unit": "µM"},
      {"measurement": "inhibition in vivo at 5 mg/kg", "setting": "EBC-1", "value": 7, "unit": "%"},
      {"measurement": "IC50", "setting": "[14]", "value": "> 10", "unit": "µM"},
      {"measurement": "IC50", "setting": "[15]", "value": "> 10", "unit": "µM"},
      {"measurement": "IC50", "setting": "[16]", "value": "> 10", "unit": "µM"},
      {"measurement": "inhibition", "setting": "888-mel", "value": "Active"},
      {"measurement": "inhibition in vivo at 5 mg/kg", "setting": "MOLM-13", "value": -6, "unit": "%"},
      {"measurement": "inhibition in vivo at 5 mg/kg", "setting": "MIA PaCa-2", "value": 6, "unit": "%"},
      {"measurement": "IC50", "setting": "[17]", "value": "> 10", "unit": "µM"},
      {"measurement": "inhibition in vivo at 6 mg/kg", "setting": "A2058 [18]", "value": 44, "unit": "%"},
      {"measurement": "IC50", "setting": "[19]", "value": "> 10", "unit": "µM"},
      {"measurement": "inhibition in vivo at 10 mg/kg", "setting": "537-mel", "value": 96, "unit": "%"},
      {"measurement": "Activity", "setting": "SK-MEL-28", "value": 60, "unit": "%"},
      {"measurement": "inhibition in vivo at 10 mg/kg", "setting": "[20]", "value": 37, "unit": "%"},
      {"measurement": "IC50", "setting": "Insulin receptor", "value": "> 10", "unit": "µM"},
      {"measurement": "IC50", "setting": "[21]", "value": "> 10", "unit": "µM"}
    ]}
  ]
}
